# From PubChem
# Compounds with a hit are over-represented: about 1.3% of the library has one in this group of screens.
# TAG inh: triacylglycerol accumulation inhibition | H9c2 cells, Nile Red lipid (TAG) fluorescence; cells loaded with 200 µM oleic acid | inhibition, % at 12.5 µM | 0.66% of 230,000 active | AID 651582;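 active means pattern-corrected inhibition of lipid staining of at least 50% with the nuclear-stain viability signal not falling by more than 50%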;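 further: 0% = DMSO wells and 100% = triacsin C control wells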
# Hck Nef HTS: inhibitors of human Hck kinase activated by Nef | 0.68% of 220,000 active | P08631 | inhibition, % at 20 µM | Recombinant Hck-YEEI plus Nef, Z-Lyte FRET kinase assay;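 active means Hck-Nef kinase inhibition above about 50%, limit read from the data; inactive means inhibition below that limit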;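 further: 0% = DMSO with Hck plus Nef and 100% = Hck alone without Nef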
# Target sequence (P08631 whole entry, looked up): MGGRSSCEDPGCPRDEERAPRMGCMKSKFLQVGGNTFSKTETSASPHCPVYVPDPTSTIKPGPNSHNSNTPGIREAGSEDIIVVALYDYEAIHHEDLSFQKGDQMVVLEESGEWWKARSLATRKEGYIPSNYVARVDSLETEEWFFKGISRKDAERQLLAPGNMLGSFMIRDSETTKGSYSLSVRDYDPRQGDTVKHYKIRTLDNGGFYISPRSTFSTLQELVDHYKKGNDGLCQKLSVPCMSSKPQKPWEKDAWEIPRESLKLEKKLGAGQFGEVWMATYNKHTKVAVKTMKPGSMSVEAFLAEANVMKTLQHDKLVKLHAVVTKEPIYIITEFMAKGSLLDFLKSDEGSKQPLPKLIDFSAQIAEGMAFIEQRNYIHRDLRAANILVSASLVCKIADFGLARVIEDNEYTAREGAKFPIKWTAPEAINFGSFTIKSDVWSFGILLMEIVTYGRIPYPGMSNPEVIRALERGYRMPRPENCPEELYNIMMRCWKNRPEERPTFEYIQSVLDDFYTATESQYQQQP
# Rad51 HR inh: Rad51 (human) homologous recombination inhibition; inhibition, % at 10 µM; hRad51 DNA strand exchange, fluorescence dequenching; AID 1385; 0.085% of 200,000 active;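 active means inhibition above 40% at the single screening dose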;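 further: 0% = DMSO control wells and 100% = blanks with heterologous ssDNA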
#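 Material: hRad51 filaments on single-stranded DNA; Reagent: Donor/quencher-labelled 47-bp dsDNA substrate; Compound: 10 µM final, single point; Schedule: 37 °C 15-min filament assembly, 30-min compound preincubation, 15-min exchange; Technique: FRET fluorescence, excitation 485 nm, emission 520 nm; Benchmarks: control wells and blank wells on each plate.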
# PKD1 kinase inh: PKD1 (human) kinase inhibition; Q15139; PKD1 kinase fluorescence polarization assay; inhibition, % (test concentration not listed); 0.056% of 200,000 active; AID 797; in the data active means inhibition above about 50%
# Mdm2 ligase inh: inhibitors of human Mdm2 E3 ubiquitin ligase | Q00987 | cell-based MDM2 ubiquitination luciferase reporter, 2 h; 0 = plate control, 100 = twice control, blank-subtracted | signal enhancement, % at 5 µM | 0.11% of 210,000 active;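 active means signal enhancement of 30% or more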;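 further: luminescence tracks abundance of the self-degrading MDM2-luciferase fusion protein; higher signal means inhibition of MDM2 E3 ligase activity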
#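 Test system: stable mammalian line carrying autodegrading MDM2–luciferase fusion reporter; quantity: 2000 cells in each well; times: 4 h cell settling then 2 h compound exposure, 37 °C; detection: luminescence with SteadyLite reagent, 15 min at room temperature; evaluation: percent signal gain over controls, blank-subtracted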
# PERK inhibitor: blocks human PERK kinase; CHO PERK-DD fusion, SEAP luminescence translation reporter; 0.17% of 220,000 active; Q9NZJ5; AID 1416; inhibition, % at 5.6 µM;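 active means inhibition above the mean inhibition of all tested compounds plus 3 SD, set separately per screening campaign, cut at about 2.9% in these data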;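 further: PERK kinase domain activated by AP20187 dimerizer at 100 nM; 0% = DMSO with dimerizer and 100% = rapamycin at 8.4 µM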
# Starred values were filed as active, the others as inactive; i = inactive; . = no result given.
SMILES,TAG inh,Hck Nef HTS,Rad51 HR inh,PKD1 kinase inh,Mdm2 ligase inh,PERK inhibitor
Cc1nc(CC(=O)N/N=C/c2ccc(OCC(=O)O)cc2)cs1,4,25,5,.,.,2
Cc1cc(C)cc(N2C(=O)CC(Sc3nnnn3-c3ccccc3)C2=O)c1 (stereo unspecified),.,1,109*,8,-37,1
O=C(O)CSc1ncnc2scc(-c3ccc(Br)cc3)c12,7,8,-47,.,-1,3.6*
N#Cc1c(N)nc(Sc2ccc(Cl)cc2)c(C#N)c1-c1ccccc1Cl,11,13,14,.,-6,1
O=C(N/N=C/C(Cl)=C/c1ccc([N+](=O)[O-])cc1)C(=O)Nc1ccccc1C(=O)O,6,12,15,.,-11,0
O=C(Nc1ccc2c(c1)OCO2)C1CCN(C(=O)c2ccc(Br)cc2)CC1,4,5,41*,-4,-16,2
CCc1ccccc1OCC(=O)NC1CCCC1,.,0,3,-6,3,0
Cc1ccc(S(=O)(=O)NCCC(=O)Oc2ccc3ccc(=O)oc3c2)cc1,-10,93*,.,.,-4,1
CCOc1ccc(C2C(C(=O)OC)=CN(CCOC)C=C2C(=O)OC)cc1,.,58*,-203,0,-10,-1
CCN1CCN(Cc2ccc(NC(=O)c3cc(NC(=O)c4cnn(-c5ccccc5)c4N)cc(OC)c3)cc2C(F)(F)F)CC1,37,29,0,.,21,.
CCOc1cc(/C=N/Nc2cc(C)nc(-n3nc(C)cc3C)n2)ccc1O,68*,21,7,.,-11,0
CN(CC1COc2ccccc2O1)C(=O)CSc1ncccn1 (stereo unspecified),-5,.,.,.,.,.
Cc1c(C(=O)N(C)C(C)c2ccccn2)oc2c(F)cccc12 (stereo unspecified),-5,.,.,.,.,.
Cc1cccc(C)c1NC(=O)CNC(=O)c1cn(-c2ccccc2)nc1-c1ccccc1,-10,.,.,.,.,.
CCN(CC)c1ccc(NC(=O)CCCOc2cccc(C)c2)cc1,11,22,41*,4,-2,1
CCN1C/C(=C/c2ccc(OC)c(O)c2)C(=O)/C(=C/c2ccc(OC)c(O)c2)C1,0,23,-1,-2,50*,1
COc1ccc2c(CCNC(=O)c3ccc([N+](=O)[O-])cc3)c[nH]c2c1,-6,2,1,11,-16,-1
CC1C(=O)N2CCCc3cc(NS(=O)(=O)c4ccc([N+](=O)[O-])cc4)cc1c32 (stereo unspecified),-12,.,.,.,.,.
CCOCCCn1c(=N)c(C(N)=S)cc2c(=O)n3cccc(C)c3nc21,38,19,-7,3,-3,-2
COc1ccc(N2C(=O)CCC(C(=O)c3ccccc3)=C2C)cc1,.,1,-24,-5,-11,0
Cc1cc(C)c(S(=O)(=O)c2ccccc2)c(OC(=O)c2cc(F)c(F)cc2Cl)n1,-23,-3,-4,3,35*,0
CCOc1ccc(/C=C2/SC(=S)N(C(C(=O)O)c3ccccc3)C2=O)cc1OCC (stereo unspecified),7,62*,-1,-3,-6,2
CN(CC(=O)Nc1ccc(F)c(F)c1F)C(=O)CCCSc1nc2ccccc2[nH]1,4,.,.,.,.,.
COCCn1cnc2c(c1=O)c1nc3ccccc3nc1n2/N=C/c1ccco1,7,14,.,.,-6,1
CCOC(=O)N1C/C(=C\c2ccccc2)C(=O)/C(=C/c2ccccc2)C1,.,-6,.,.,46*,-1
SMILES,TAG inh,Hck Nef HTS,Rad51 HR inh,PKD1 kinase inh,Mdm2 ligase inh,PERK inhibitor
O=C(COC(=O)c1ccccc1C(=O)c1ccc(Cl)c([N+](=O)[O-])c1)NC1CCCCCC1,.,3,5,6,33*,3
COc1ccccc1OCCc1nnc(N)s1,.,2,1,0,-8,3.3*
CC(C)Cc1csc(NC(=O)c2ccc(Br)cc2)c1C(=O)O,0,9,11,.,-15,3.2*
O=C(Nc1ccc2c(c1)OCO2)C1CCN(C(=O)c2ccc(Cl)cc2)CC1,-8,19,-105,-6,1,0
COc1cc(CN2CCN(c3ccc(C)cc3)CC2)cc([N+](=O)[O-])c1O,.,0,117*,4,-23,-1
CC(=O)c1ccc(N=Cc2c(O)n(-c3cc(Cl)ccc3N3CCOCC3)c(=O)c3ccccc23)cc1,52*,2,1,-7,-14,-1
c1cc2c(cc1C1CCCCC1)c1c3n2CCCNC3CCC1 (stereo unspecified),77*,7,1,4,-4,-1
Cc1cc2[nH]c3c4ccccc4nc(C)c3c2cc1C,141,.,.,.,.,.
COc1ccc(Nc2nc(C)cc(C)c2C(N)=O)cc1,2,-17,-5,-2,0,0
